Data set [1] relates to Liver microsome. In words: Drug metabolism in dog liver microsomes assessed as R-138727 formation measured per protein at 1.6 to 200 uM after 15 mins incubation. The following applies: 0.25 h. Format: ADME, Canis lupus familiaris. The procedure, abridged:
(§1)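 Preincubated 5 min at 37°C, then R-95913 added (1.6–200 μM final) and incubated 15 min at 37°C, in triplicate. Stopped with methoxyphenacyl bromide and internal standard in acetonitrile, solid-phase extracted, and analysed by HPLC. Michaelis-Menten fit, CLint = Vmax/Km.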
For orientation: Liver microsomes are vesicles of endoplasmic reticulum, rich in cytochrome P450 enzymes.

The nature of data set [2]: Drug metabolism in human intestinal microsomes assessed as R-138727 formation measured per protein at 1.6 to 200 uM after 15 mins incubation. The class given is ADME, Intestine, Microsome. The following applies: 0.25 h. A digest of the protocol:
as §1

Data set [3] concerns Liver microsome. In words: Drug metabolism in dog liver microsomes assessed as R-138727 formation at 1.6 to 200 uM after 15 mins incubation. The conditions noted are these: 0.25 h. Format: ADME, Canis lupus familiaris. The procedure, abridged:
as §1

Data set [4] is described as follows: Drug metabolism in dog intestinal microsomes assessed as R-138727 formation at 1.6 to 200 uM after 15 mins incubation. Format: ADME, Canis lupus familiaris, Intestine, Microsome. The conditions noted are these: 0.25 h. The procedure, abridged: as §1
Data set [5] can be described thus: Drug metabolism in human intestinal microsomes assessed as R-138727 formation at 1.6 to 200 uM after 15 mins incubation. Format: ADME, Intestine, Microsome. The following applies: 0.25 h. The procedure, abridged:
as §1

Data set [6] can be described thus: Drug metabolism in dog intestinal microsomes assessed as R-138727 formation measured per protein at 1.6 to 200 uM after 15 mins incubation. Format: ADME, Canis lupus familiaris, Intestine, Microsome. The conditions noted are these: 0.25 h. A digest of the protocol: as §1
In data set [7] the test system is Liver microsome. As to the kind of experiment: Intrinsic clearance in human liver microsomes assessed as R-138727 formation at 1.6 to 200 uM measured per protein after 15 mins incubation. Format: ADME. The conditions noted are these: 0.25 h.
In data set [8] the test system is Liver microsome. As to the kind of experiment: Intrinsic clearance in dog liver microsomes assessed as R-138727 formation measured per protein at 1.6 to 200 uM after 15 mins incubation. The class given is ADME, Canis lupus familiaris. The conditions noted are these: 0.25 h. The procedure, abridged: (§2)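 Microsomes (1 mg protein/ml; dog intestinal, dog liver or human intestinal) in 43 mM potassium phosphate pH 7.4 with an NADPH-generating system and 5 mM glutathione, in triplicate. After 5 min preincubation at 37°C, R-95913 (1.6–200 µM final) was added for 15 min at 37°C. Product was derivatised with methoxyphenacyl bromide, extracted by SPE and measured by HPLC. Michaelis–Menten fit; CLint = Vmax/Km.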

Data set [9] relates to Liver microsome. As to the kind of experiment: Drug metabolism in human liver microsomes assessed as R-138727 formation at 1.6 to 200 uM after 15 mins incubation. The conditions noted are these: 0.25 h. The class given is ADME.
A short description of data set [10]: Intrinsic clearance in dog intestinal microsomes assessed as R-138727 formation measured per protein at 1.6 to 200 uM after 15 mins incubation. Format: ADME, Canis lupus familiaris, Intestine, Microsome. The following applies: 0.25 h. A digest of the protocol:
as §2

Data set [11] in a line: Intrinsic clearance in human intestinal microsomes assessed as R-138727 formation measured per protein at 1.6 to 200 uM after 15 mins incubation. The conditions noted are these: 0.25 h. Format: ADME, Intestine, Microsome. The procedure, abridged:
as §2

Data set [12] has as its system Liver microsome. In words: Drug metabolism in human liver microsomes assessed as R-138727 formation at 1.6 to 200 uM measured per protein after 15 mins incubation. Format: ADME. The following applies: 0.25 h.
In data set [13] the test system is Canis familiaris. As to the kind of experiment: Drug metabolism in beagle dog assessed as R-138727 formation in liver at 1 mg/kg, intraduodenal. The class given is ADME, organism-based, Canis lupus familiaris. The conditions noted are these: in vivo, other. Set-up: dose 1 mg/kg, route intraduodenal. A digest of the protocol: (§3)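 Male beagle dogs (n = 6, 9–12 kg) with portal- and hepatic-vein cannulas, fasted about 19 h, got 1 mg/kg intraduodenally in 5% N,N-dimethylacetamide–95% PEG 400. Portal, hepatic and jugular blood was drawn into heparin at 1–120 min. Plasma was precipitated with acetonitrile (phenacetin internal standard) and analysed by LC-MS/MS in MRM mode. AUC0–2h was by trapezoidal noncompartmental analysis, mean ± S.D.; availability fractions were calculated from these AUCs.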

In data set [14] the test system is Canis familiaris. As to the kind of experiment: Drug metabolism in beagle dog assessed as product of fraction of intestinal absorption and fraction of compound hydrolysis to R-95913 formation in intestine at 1 mg/kg, intraduodenal. Format: ADME, organism-based, Canis lupus familiaris. Set-up: dose 1 mg/kg, route intraduodenal. The conditions noted are these: in vivo, other. The procedure, abridged: as §3

The subject of data set [15] is Canis familiaris. As to the kind of experiment: Drug metabolism in beagle dog assessed as fraction of compound hydrolysis to R-138727 formation in intestine at 1 mg/kg, intraduodenal. Set-up: dose 1 mg/kg, route intraduodenal. Format: ADME, organism-based, Canis lupus familiaris. The conditions noted are these: in vivo, other. The procedure, abridged: as §3
For data set [16], the system named is Canis familiaris. In words: Drug metabolism in beagle dog assessed as fraction of compound hydrolysis to R-95913 formation in intestine at 1 mg/kg, intraduodenal. Format: ADME, organism-based, Canis lupus familiaris. Set-up: dose 1 mg/kg, route intraduodenal. The following applies: in vivo, other. The procedure, abridged: as §3
In data set [17] the test system is Canis familiaris. As to the kind of experiment: Drug metabolism in beagle dog assessed as R-95913 formation in liver at 1 mg/kg, intraduodenal. The conditions noted are these: in vivo, other. Set-up: dose 1 mg/kg, route intraduodenal. Format: ADME, organism-based, Canis lupus familiaris. A digest of the protocol:
as §3

Data set [18] concerns Canis familiaris. As to the kind of experiment: Drug metabolism in beagle dog assessed as fraction of R-95913 hydrolysis to R-138727 formation at 1 mg/kg, intraduodenal. Format: ADME, organism-based, Canis lupus familiaris. Set-up: dose 1 mg/kg, route intraduodenal. The following applies: in vivo, other. The procedure, abridged:
as §3

Data set [19] deals with Canis familiaris. As to the kind of experiment: Drug metabolism in beagle dog assessed as product of fraction of intestinal absorption and fraction of compound hydrolysis to R-138727 formation in intestine at 1 mg/kg, intraduodenal. Format: ADME, organism-based, Canis lupus familiaris. Set-up: dose 1 mg/kg, route intraduodenal. The conditions noted are these: in vivo, other. The procedure, abridged:
as §3

This note sets out measurements from ChEMBL document CHEMBL3526088, “The intestine as an important contributor to prasugrel active metabolite formation in vivo” (Drug Metab Dispos, 2011).

The Vmax is the top rate of the reaction or transport when substrate is in excess. Broadly, the Km is the concentration of substrate that gives half-maximal velocity.

As to `O=C1C=C2CN(C(C(=O)C3CC3)c3ccccc3F)CCC2S1` (centres undefined), the Vmax in the data set on Liver microsome [1] was 379.9 pmol/min/mg; in data set [2], 89.2 pmol/min/mg; in data set [6], 49.8 pmol/min/mg; in the data set on Liver microsome [12], 247 pmol/min/mg. The Km in the data set with Liver microsome [3] was 18.5 µM; in data set [4] it was 42.7 µM; in [5], 80.4 µM; in the data set on Liver microsome [9], 26 µM. Also, the CLH with Liver microsome [7] was 9.6 µL/min/mg. For the same compound, in the data set with Liver microsome [8], the CLint amounted to 20.6 µL/min/mg. For the same compound, the CL worked out at 1.2 µL/min/mg in data set [10] and 1.1 µL/min/mg in data set [11].

`CC(=O)Oc1cc2c(s1)CCN(C(C(=O)C1CC1)c1ccccc1F)C2` (centres undefined) [PRASUGREL]: the Fm in the data set with Canis familiaris [13] worked out at 0.75; in the data set with Canis familiaris [14], 0.8; in the data set on Canis familiaris [15] it was 0.13; in the data set with Canis familiaris [16], 0.83; in the data set on Canis familiaris [17] it was 0.08; in the data set with Canis familiaris [18], 0.23. Moreover, the Fm in the data set with Canis familiaris [19] is 0.13.
